From PubChem
DAGLB inhibitor = blocks human DAGLB lipase activity. AID 504411. HEK293T DAGLB membrane lysate, EnzChek fluorogenic substrate. inhibition, % at 5.17 µM. hit rate 0.059% among 340,000; in the data active = inhibition above about 34%
Target sequence (Q8NCG7 whole entry, looked up): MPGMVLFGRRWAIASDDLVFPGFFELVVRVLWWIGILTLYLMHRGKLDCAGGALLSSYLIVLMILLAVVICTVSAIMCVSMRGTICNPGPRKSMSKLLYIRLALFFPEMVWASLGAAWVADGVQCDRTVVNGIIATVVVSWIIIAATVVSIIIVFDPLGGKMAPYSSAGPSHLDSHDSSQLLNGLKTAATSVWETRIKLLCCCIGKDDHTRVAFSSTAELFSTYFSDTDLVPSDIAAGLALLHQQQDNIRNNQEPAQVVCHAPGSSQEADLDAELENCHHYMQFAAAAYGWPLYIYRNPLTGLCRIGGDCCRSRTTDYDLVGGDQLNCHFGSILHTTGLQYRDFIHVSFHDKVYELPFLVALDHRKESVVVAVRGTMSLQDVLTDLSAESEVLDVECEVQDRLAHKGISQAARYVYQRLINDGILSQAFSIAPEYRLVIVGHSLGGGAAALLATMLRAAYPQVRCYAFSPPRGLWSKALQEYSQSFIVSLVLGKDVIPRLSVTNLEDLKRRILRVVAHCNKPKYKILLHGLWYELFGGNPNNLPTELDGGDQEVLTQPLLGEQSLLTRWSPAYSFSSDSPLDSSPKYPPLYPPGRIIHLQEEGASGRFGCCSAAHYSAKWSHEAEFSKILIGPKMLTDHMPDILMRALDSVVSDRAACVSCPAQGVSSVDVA
VLA-4 inh = inhibition in a human VLA-4 binding assay; VLA-4 expressing cells, ligand binding flow cytometry; inhibition, % (about 7 µM as worked out from the volumes in the protocol); P13612; hit rate 0.2% among 330,000; AID 2557; in the data active = inhibition above about 50%
ABCB6 inh 2 = blocks the human ABCB6 transporter. fluorescence ratio to DMSO, % at 10 µM. hit rate 0.19% among 360,000. AID 602162. Q9NP58. K562-ABCB6 porphyrin accumulation, flow cytometry, 1 h; active compounds read low;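 active = fluorescence ratio to DMSO below 75%, the collection mean minus 3 SD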;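 note: signal is porphyrin accumulated inside mitochondria; lower ratio means ABCB6 inhibition with less porphyrin fluorescence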
FGF22 binding = FGF22 (human) thermal shift binding; Q9HCT0; recombinant FGF22 thermal shift, SYPRO orange fluorescence; percent of sucrose octasulfate shift, DMSO zero; activity (Tm shift, normalised), % at 9.99 µM; hit rate 1.5% among 340,000; AID 651658;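 active = mean Tm shift, scaled 0 neutral to 100 positive control, at about 1.3% or above, every replicate too, limit read from the data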
MT1-MMP act inh = MT1-MMP (human) activation inhibition | P50281 | HT1080 RFP-PRO-GFP cells, GFP/RFP ratio fluorescence, overnight; percent of plate control window, DMSO zero | GFP/RFP ratio change, % at 20 µM | hit rate 0.061% among 360,000;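 active = GFP/RFP ratio change of at least 30% with cell ATP level not reduced by more than half and red fluorescence within 50% of control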
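Compound: 20 µM single dose, 1% DMSO / System: HT1080 RFP-PRO-GFP cells / Controls: DMSO and RFP-L50D-GFP cell wells / Read-out basis: GFP/RFP fluorescence ratio / Schedule: overnight compound exposure at 37 °C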
Granule exo inh = blocks lytic granule exocytosis | TALL-104 LAMP-1 surface exposure, flow cytometry; cells stimulated with thapsigargin and PMA | inhibition, % at 10 µM | hit rate 0.66% among 360,000;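 active = inhibition above about 55%, limit read from the data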
VLA-4 mod pick = human VLA-4 allosteric modulation in cherry picked compounds | hit rate 2% among 1,300 | shares compounds with VLA-4 inh | inhibition, % at 6.7 µM | U937 cells, HUTS-21 LIBS mAb binding, flow cytometry; LDV ligand present at threefold Kd; in the data active = inhibition above about 40%
Hits are given with their value; – = inactive; · = not tested or not shown; ! = not confirmed by another sample. A selection: hits, their analogues and other compounds. The true share with any hit is near 2%.

SMILES | DAGLB inhibitor | VLA-4 inh | ABCB6 inh 2 | FGF22 binding | MT1-MMP act inh | Granule exo inh | VLA-4 mod pick
COc1cc(/C=N/NC(=O)c2ccncc2)c([N+](=O)[O-])cc1OC | – | 57 | – | – | – | – | –
COC(=O)c1sc2nc(N3CCCCC3)c3c(c2c1N)CCCC3 | – | 90 | – | · | – | – | –
COc1cccc(-c2sc3ccc(OC)cc3c2-c2ccc(OCCN(C)C)cc2)c1 | – | 51 | – | – | – | – | –
CC(C)N(C[C@H]1N[C@@H](CO)[C@H]1c1ccccc1)C(=O)c1ccccc1 | · | · | · | – | · | · | ·
CCN(CC(=O)Nc1ccc(N2CCOCC2)cc1)CC(=O)NC(C)(C)C | – | – | – | · | – | – | –
N#C/C(=C\c1cc(O)c(O)c(O)c1)C(N)=O | – | – | – | – | – | – | –
COc1ccc2ccccc2c1CNC(C)c1ccccc1 (stereo not given) | – | – | – | – | – | – | ·
CC(C)NC(=O)Nc1ccc2c(c1)C(=O)N([C@H](C)CO)C[C@H](C)[C@H](CN(C)CC1CCCCC1)OCCCC[C@@H](C)O2 | · | · | · | – | · | · | ·
CO[C@H]1CN(C)C(=O)c2ccc(NC(=O)C3CCOCC3)cc2OC[C@@H](C)N(Cc2cccnc2)C[C@@H]1C | · | · | · | – | · | · | ·
CCCN1C[C@@H](C)[C@@H](OC)CN(C)C(=O)c2ccc(NC(=O)Nc3cccc(OC)c3)cc2OC[C@@H]1C | · | · | · | – | · | · | ·
COc1ccc(-c2noc(CNC(=O)c3ccc4c(c3)OCO4)n2)cc1 | – | – | – | – | – | – | ·
CCOc1ccc(CNC(=O)c2ccc3nc(N4CCOCC4)sc3c2)cc1 | – | – | – | – | – | – | –
CCc1c(C)c2ccc(OC(C)C(=O)NC(Cc3c[nH]c4ccc(O)cc34)C(=O)O)c(C)c2oc1=O (stereo not given) | – | 52 | – | – | · | – | –
CC(C)NC(=O)N(C)C[C@H]1Oc2ccc(NC(=O)c3ccncc3)cc2CC(=O)N([C@H](C)CO)C[C@H]1C | · | · | · | – | · | · | ·
CC(CCc1ccco1)NC(=O)Cn1ncc2c1-c1ccccc1OC2 (stereo not given) | – | 56.6 | – | – | – | – | –
N#C/C(=C\c1ccc(O)c(Br)c1)C(=O)NCc1ccccc1 | – | – | – | · | – | – | ·
COc1ccc(CCNC(=O)c2ccc3nc(N4CCCCC4)sc3c2)cc1OC | – | – | – | – | – | – | –
O=C(Cc1ccncc1)N[C@H]1CC[C@@H](CCn2cc(-c3ccccc3F)nn2)O[C@@H]1CO | · | · | · | – | · | · | ·
C[C@@H]1CN([C@H](C)CO)C(=O)c2cccc(NC(=O)Nc3ccc(C(F)(F)F)cc3)c2O[C@@H]1CN(C)Cc1ccc(C(=O)Nc2ccccc2N)cc1 | · | · | · | – | · | · | ·
COc1ccc(S(=O)(=O)Nc2ccc3c(c2)C(=O)N([C@H](C)CO)C[C@@H](C)[C@@H](CN(C)C)OCCCC[C@@H](C)O3)cc1 | · | · | · | – | · | · | ·
O=C(c1ccc(Cl)c(NC2=NC3CS(=O)(=O)CC3S2)c1)N1CCN(c2ccc(F)cc2)CC1 (stereo not given) | – | – | – | – | – | – | –
COc1cccc(N=C(N)N=C(N)N)c1 | – | – | – | – | · | – | ·
O=C(c1cccc(NC2=NC3CS(=O)(=O)CC3S2)c1)N1CCN(c2cccc(Cl)c2)CC1 (stereo not given) | – | – | – | – | – | – | –
C[C@@H]1CN([C@@H](C)CO)C(=O)Cc2cc(NC(=O)Cc3cn(C)c4ccccc34)ccc2O[C@@H]1CN(C)C(=O)Nc1ccc(F)cc1 | · | · | · | – | · | · | ·
C[C@@H]1CN([C@H](C)CO)C(=O)c2cc(C#Cc3ccccc3)cnc2O[C@H]1CN(C)C(=O)C1CC1 | · | · | · | – | · | · | ·
SMILES | DAGLB inhibitor | VLA-4 inh | ABCB6 inh 2 | FGF22 binding | MT1-MMP act inh | Granule exo inh | VLA-4 mod pick
CCN(CC)CCNC(=O)COc1ccc(OC)cc1 | – | 57.1! | – | – | – | – | –
CCCNC(=O)C[C@@H]1CC[C@@H]2[C@H](COC[C@H](O)CN2Cc2ccc(Cl)c(Cl)c2)O1 | · | · | · | – | · | · | ·
COc1ccccc1NC(=O)C[C@H]1CC[C@H]2[C@@H](COc3ccc(NC(C)=O)cc3C(=O)N2C)O1 | · | · | · | – | · | · | ·
Cc1ccc(NC(=O)N(C)c2ccccc2)cc1 | – | – | – | – | – | – | –
C[C@@H]1CN([C@H](C)CO)C(=O)c2cc(NC(=O)Cc3ccccc3)ccc2O[C@H]1CN(C)Cc1ccc2c(c1)OCO2 | · | · | · | – | · | · | ·
C[C@H](CO)N1C[C@H](C)[C@@H](CN(C)Cc2ccc(Cl)c(Cl)c2)Oc2ccc(NS(=O)(=O)c3cn(C)cn3)cc2C1=O | · | · | · | – | · | · | ·
CCOc1ccccc1NC(=O)Cn1c(=O)oc2cc(Cl)ccc21 | – | – | – | – | – | – | –
